Activity calls are given as the source filed them. The calls are words filed in the database; no cut-off is given here.
Assays:
Rattus norvegicus [1] = species: Rattus norvegicus; assay: Hypoglycemic activity in blood glucose at 2 hr (positive control) in the 18-h fasted normal rat; format: functional
In short: (§1)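 Sprague-Dawley-derived rats (120–130 g), fasted 18 h, in groups of four. Each got 0.5 mL by stomach tube of test compound (100 mg/kg), tolbutamide (25 mg/kg) or vehicle (carboxymethylcellulose/Polysorbate 80/NaCl/benzyl alcohol in water). Then 1.0 mL 12.5% glucose in 0.9% saline was given s.c. Barbiturate anesthesia at 110 min; vena cava blood drawn 9 min later.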

Rattus norvegicus [2] = assay: Hypoglycemic activity in blood glucose at 2 hr (treated) in the 18-h fasted normal rat at a dose of 100 mg/kg; format: functional; in short: as §1
Rattus norvegicus [3] = assay: Hypoglycemic activity in the 18-h fasted normal rat with respect to 1-butyl-3-(p-tolylsulphonyl)urea; inactive at 100 mg/kg at the second stage of testing; format: functional, organism-based; design: dose 100 mg/kg
In short: (§2)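 In 18-h fasted rats (oral dosing, s.c. glucose load), activity was first confirmed, then compounds were retested at half-dose intervals alongside the positive control. Potency relative to tolbutamide came from a parallel line assay.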

Rattus norvegicus [4] = species: Rattus norvegicus; assay: Hypoglycemic activity in the 18-h fasted normal rat with respect to 1-butyl-3-(p-tolylsulphonyl)urea; format: functional; in short: as §2
Rattus norvegicus [5] = species: Rattus norvegicus; assay: Hypoglycemic activity in blood glucose at 2 hr (positive control) in the fasted-refed rat; format: functional
In short: (§3)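 Fasted-refed model: rats fasted 18 h, then given 2 mL liquid diet by stomach tube, otherwise handled as in the fasted-rat test. Blood glucose % change read at 2 h.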

Rattus norvegicus [6] = species: Rattus norvegicus; assay: Hypoglycemic activity in blood glucose at 2 hr (treated) in the fasted-refed rat; format: functional; in short: as §3

Which Change (Rattus norvegicus [1]) does the source give for `O=C(O)c1ccc(CC2CCC2)nc1O` here?
Its Change is -37%.

What about the Change (Rattus norvegicus [2]) of the same compound?
The Change was -14%.

What about the Relative potency (Rattus norvegicus [3]) of the same compound?
The Relative potency was “inactive”.

What does the source list for `Cn1c(CC(C)(C)C)ccc(C(=O)O)c1=O`?
Change (Rattus norvegicus [1]): -34%; Change (Rattus norvegicus [2]): -3%; Relative potency (Rattus norvegicus [3]): inactive

With `CCC(C)(C)c1ccc(C(=O)O)c(O)n1` as the compound, how does the Change (Rattus norvegicus [1]) read?
The Change was -32%.

And the Change (Rattus norvegicus [2])?
The Change was -67%.

What about the Relative potency (Rattus norvegicus [4]) of the same compound?
The Relative potency was 0.9.

With `CCOC(=O)c1ccc(CC(C)(C)C)nc1O` as the compound, how does the Change (Rattus norvegicus [1]) read?
Its Change is -42%.

What about the Change (Rattus norvegicus [2]) of the same compound?
Its Change is -54%.

What about the Relative potency (Rattus norvegicus [4]) of the same compound?
Its Relative potency is 7.4.

For `CCCCCc1ccc(C(=O)O)c(O)n1`, which Change (Rattus norvegicus [1]) is on record?
Its Change is -25%.

What about the Change (Rattus norvegicus [2]) of the same compound?
Its Change is -2%.

And the Relative potency (Rattus norvegicus [3])?
The Relative potency was “inactive”.

Which results are given for `CC(C)(C)Cc1ccc(C(=O)[O-])c(O)n1.[Na+]`?
Change (Rattus norvegicus [1]): -26%; Change (Rattus norvegicus [2]): -56%; Relative potency (Rattus norvegicus [4]): 7.9

Which results are given for `CC(C)Cc1ccc(C(=O)O)c(O)n1`?
Change (Rattus norvegicus [5]): -48%; Change (Rattus norvegicus [1]): -34%; Change (Rattus norvegicus [2]): -61%; Change (Rattus norvegicus [6]): -54%; Relative potency (Rattus norvegicus [4]): 1

For `CC(C)Cc1ccc(C(=O)O)c(=O)n1C`, which Change (Rattus norvegicus [1]) is on record?
Its Change is -22%.

And the Change (Rattus norvegicus [2])?
Its Change is -36%.

And the Relative potency (Rattus norvegicus [4])?
The Relative potency was 0.6.

`CC(C)(C)c1ccc(C(=O)O)c(O)n1` was tested. Which Change (Rattus norvegicus [5]) did it give?
The Change was -40%.

What about the Change (Rattus norvegicus [1]) of the same compound?
The Change was -39%.

What about the Change (Rattus norvegicus [2]) of the same compound?
Its Change is -69%.

What about the Change (Rattus norvegicus [6]) of the same compound?
Its Change is -58%.

And the Relative potency (Rattus norvegicus [4])?
The Relative potency was 1.

What does the source list for `CC(C)CCc1ccc(C(=O)O)c(O)n1`?
Change (Rattus norvegicus [1]): -28%; Change (Rattus norvegicus [2]): -4%; Relative potency (Rattus norvegicus [3]): inactive

What does the source list for `CCCCCCC(C)(C)Cc1ccc(C(=O)O)c(O)n1`?
Change (Rattus norvegicus [1]): -37%; Change (Rattus norvegicus [2]): 8%; Relative potency (Rattus norvegicus [3]): inactive

`CCC(C)(C)Cc1ccc(C(=O)O)c(O)n1` was tested. Which Change (Rattus norvegicus [1]) did it give?
Its Change is -38%.

And the Change (Rattus norvegicus [2])?
The Change was -54%.

What about the Relative potency (Rattus norvegicus [4]) of the same compound?
The Relative potency was 3.8.

How did the Change (Rattus norvegicus [1]) turn out when `CC(C)(C)Cc1ccnc(O)c1C(=O)O` was run?
The Change was -34%.

And the Change (Rattus norvegicus [2])?
The Change was -9%.

And the Relative potency (Rattus norvegicus [3])?
The Relative potency was “inactive”.

Which Change (Rattus norvegicus [1]) does the source give for `CCCCCCC(C)(C)c1ccc(C(=O)O)c(O)n1` here?
Its Change is -37%.

And the Change (Rattus norvegicus [2])?
Its Change is 5%.

And the Relative potency (Rattus norvegicus [3])?
The Relative potency was “inactive”.

What does the source list for `Cc1ccc(C(=O)O)c(O)n1`?
Change (Rattus norvegicus [1]): -34%; Change (Rattus norvegicus [2]): 1%; Relative potency (Rattus norvegicus [3]): inactive

Which Change (Rattus norvegicus [1]) does the source give for `CC(C)(C)Cc1ccc(C(=O)O)cn1` here?
Its Change is -31%.

And the Change (Rattus norvegicus [2])?
The Change was -4%.

And the Relative potency (Rattus norvegicus [3])?
The Relative potency was “inactive”.

How did the Change (Rattus norvegicus [1]) turn out when `CC(C)(C)Cc1ccc(C=O)c(O)n1` was run?
The Change was -47%.

And the Change (Rattus norvegicus [2])?
Its Change is -47%.

And the Relative potency (Rattus norvegicus [4])?
Its Relative potency is 5.9.

For `CC(C)(C)CC1=NC(=O)CC=C1`, which Change (Rattus norvegicus [1]) is on record?
Its Change is -36%.

And the Change (Rattus norvegicus [2])?
Its Change is -1%.

And the Relative potency (Rattus norvegicus [3])?
Its Relative potency is “inactive”.

Which Change (Rattus norvegicus [1]) does the source give for `CC(C)(C)Cc1ccc(-c2nn[nH]n2)c(O)n1` here?
The Change was -34%.

And the Change (Rattus norvegicus [2])?
The Change was -37%.

What about the Relative potency (Rattus norvegicus [4]) of the same compound?
The Relative potency was 1.6.

For `O=C(O)c1ccc[nH]c1=O`, which Change (Rattus norvegicus [5]) is on record?
The Change was -55%.

And the Change (Rattus norvegicus [1])?
The Change was -33%.

And the Change (Rattus norvegicus [2])?
The Change was -26%.

And the Change (Rattus norvegicus [6])?
Its Change is -4%.

And the Relative potency (Rattus norvegicus [4])?
Its Relative potency is 0.25.

What does the source list for `CC(C)(C)Cc1ccc(CC(=O)O)c(O)n1`?
Change (Rattus norvegicus [1]): -25%; Change (Rattus norvegicus [2]): -25%; Relative potency (Rattus norvegicus [4]): 0.25

For `CC(C)(C)Cc1ccc(C(=O)O)c(O)n1`, which Change (Rattus norvegicus [5]) is on record?
The Change was -40%.

What about the Change (Rattus norvegicus [1]) of the same compound?
Its Change is -39%.

And the Change (Rattus norvegicus [2])?
The Change was -59%.

And the Change (Rattus norvegicus [6])?
Its Change is -60%.

And the Relative potency (Rattus norvegicus [4])?
Its Relative potency is 13.

How did the Change (Rattus norvegicus [1]) turn out when `CC(C)(C)Cc1ccc(C(N)=O)c(O)n1` was run?
Its Change is -25%.

And the Change (Rattus norvegicus [2])?
Its Change is 30%.

What about the Relative potency (Rattus norvegicus [3]) of the same compound?
The Relative potency was “inactive”.

What does the source list for `CC(C)c1ccc(C(=O)O)c(O)n1`?
Change (Rattus norvegicus [1]): -26%; Change (Rattus norvegicus [2]): -23%; Relative potency (Rattus norvegicus [3]): inactive

`CC(C)(C)Cc1ccc(CO)c(O)n1` was tested. Which Change (Rattus norvegicus [1]) did it give?
The Change was -26%.

What about the Change (Rattus norvegicus [2]) of the same compound?
The Change was -40%.

And the Relative potency (Rattus norvegicus [4])?
The Relative potency was 5.3.

Reference: ChEMBL document CHEMBL1122864, “1,2-Dihydro-2-oxo-6-(2,2-dimethylpropyl)-3-pyridinecarboxylic acid, analogues, and derivatives. A new class of oral hypoglycemic agents” (1985)
